The source made the active and inactive calls. The calls are words filed in the database; no cut-off is given here.
Key:
[1] = Substrate activity at PYSOCA in human CMEC/D3 cells assessed as transporter-mediated drug uptake measured for 2 mins at 37degC in presence of memantine; type: ADME, cell-based
[2] = Substrate activity at PYSOCA in human CMEC/D3 cells assessed as transporter-mediated drug uptake measured for 2 mins at 37degC in presence of choline; type: ADME, cell-based
[3] = target: Histone deacetylase (Homo sapiens) (UniProt Q13547+O15379+Q9UBN7+Q92769+Q9UQL6+Q8WUI4+Q9BY41+Q96DB2+P56524+Q9UKV0+Q969S8); conditions: at 10 µM
[4] = Substrate activity at PYSOCA in human CMEC/D3 cells assessed as transporter-mediated drug uptake clearance assessed per mg protein at 4degC measured after 30 mins; type: ADME, cell-based; conditions: 0.5 h
Procedure, shortened: (§1)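 Uptake by hCMEC/D3 cells followed over time at 37 °C or 4 °C. Clearance was calculated from the initial linear slope, expressed per mg protein. Mean ± S.E., n = 4.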

[5] = Substrate activity at PYSOCA in human CMEC/D3 cells assessed as transporter-mediated drug uptake measured for 2 mins at 37degC in presence of diphenhydramine; type: ADME, cell-based
Procedure, shortened: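 Uptake by hCMEC/D3 cells was measured at various substrate concentrations, at 37 °C for 2 min, with or without diphenhydramine (100 µM). Data were analysed by Michaelis-Menten and Lineweaver-Burk plots using nonlinear least-squares regression (Eqs. 1 and 2). Mean ± S.E., n = 4.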

[6] = Substrate activity at PYSOCA in human CMEC/D3 cells assessed as transporter-mediated drug uptake measured for 2 mins at 37degC in presence of L-carnitine; type: ADME, cell-based
[7] = Substrate activity at PYSOCA in human CMEC/D3 cells assessed as transporter-mediated drug uptake measured for 2 mins at 37degC in presence of decynium-22; type: ADME, cell-based
[8] = Substrate activity at PYSOCA in human CMEC/D3 cells assessed as transporter-mediated drug uptake measured for 2 mins at 37degC in presence of clonidine; type: ADME, cell-based
[9] = Substrate activity at PYSOCA in human CMEC/D3 cells assessed as transporter-mediated drug uptake measured for 2 mins at 37degC in presence of varenicline; type: ADME, cell-based
[10] = Substrate activity at PYSOCA in human CMEC/D3 cells assessed as transporter-mediated drug uptake measured for 2 mins at 37degC in presence of TEA; type: ADME, cell-based
[11] = Substrate activity at PYSOCA in human CMEC/D3 cells assessed as transporter-mediated drug uptake measured for 2 mins at 37degC in presence of tramadol; type: ADME, cell-based
[12] = Substrate activity at PYSOCA in human CMEC/D3 cells assessed as transporter-mediated drug uptake measured for 2 mins at 37degC in presence of MPP+; type: ADME, cell-based
[13] = target: T1, Protein deacetylase HDAC6 (Mus musculus) (UniProt Q9Z2V5); assay: Inhibition of mouse HDAC6 expressed in 293T cells at 100 uM using Ac-KGLGK(Ac)-MCA as substrate measured after 30 mins by fluorescence assay relative to control
T1 sequence (whole entry): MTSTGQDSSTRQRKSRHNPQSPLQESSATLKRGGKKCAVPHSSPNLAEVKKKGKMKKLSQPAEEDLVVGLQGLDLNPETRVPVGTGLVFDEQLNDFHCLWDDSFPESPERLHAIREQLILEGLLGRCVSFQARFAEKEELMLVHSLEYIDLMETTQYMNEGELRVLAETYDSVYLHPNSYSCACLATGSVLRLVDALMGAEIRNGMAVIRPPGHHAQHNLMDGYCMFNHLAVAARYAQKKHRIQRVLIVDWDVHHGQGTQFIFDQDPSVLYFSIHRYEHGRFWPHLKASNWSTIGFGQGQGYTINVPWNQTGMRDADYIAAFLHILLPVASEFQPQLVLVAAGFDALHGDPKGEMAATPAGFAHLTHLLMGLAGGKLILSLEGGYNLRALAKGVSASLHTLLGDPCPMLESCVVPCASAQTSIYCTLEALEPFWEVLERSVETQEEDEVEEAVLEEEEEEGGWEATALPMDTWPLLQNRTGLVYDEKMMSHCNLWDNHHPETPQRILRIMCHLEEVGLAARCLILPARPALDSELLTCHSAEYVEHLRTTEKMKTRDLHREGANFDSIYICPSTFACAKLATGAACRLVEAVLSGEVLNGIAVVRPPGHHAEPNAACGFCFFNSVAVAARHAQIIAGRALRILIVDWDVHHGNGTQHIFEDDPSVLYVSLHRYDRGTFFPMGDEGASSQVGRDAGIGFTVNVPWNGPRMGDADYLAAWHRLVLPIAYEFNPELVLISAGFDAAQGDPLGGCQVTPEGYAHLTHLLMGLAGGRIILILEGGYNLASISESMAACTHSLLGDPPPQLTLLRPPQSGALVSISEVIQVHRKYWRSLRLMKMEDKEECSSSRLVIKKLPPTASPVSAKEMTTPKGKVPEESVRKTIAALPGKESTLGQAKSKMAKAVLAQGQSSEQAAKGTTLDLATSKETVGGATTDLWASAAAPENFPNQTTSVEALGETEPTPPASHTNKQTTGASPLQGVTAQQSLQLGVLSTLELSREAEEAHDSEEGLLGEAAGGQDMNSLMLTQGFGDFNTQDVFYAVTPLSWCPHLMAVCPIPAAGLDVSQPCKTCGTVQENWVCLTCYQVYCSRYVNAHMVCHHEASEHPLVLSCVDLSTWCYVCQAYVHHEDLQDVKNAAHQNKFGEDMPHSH

[14] = Substrate activity at PYSOCA in human CMEC/D3 cells assessed as transporter-mediated drug uptake measured for 2 mins at 37degC in presence of pyrilamine; type: ADME, cell-based
[15] = Substrate activity at PYSOCA in human CMEC/D3 cells assessed as transporter-mediated drug uptake clearance assessed per mg protein at 37degC; type: ADME, cell-based; procedure, shortened: as §1

What does the source list for `CC(=O)Nc1ccc(C(=O)Nc2ccccc2N)cc1` [TACEDINALINE]?
Activity [1]: Active; Activity [2]: Active; inhibition [3]: Active; Activity [4]: Active; Activity [5]: Active; Activity [6]: Active; Activity [7]: Active; Activity [8]: Active; Activity [9]: Active; Activity [10]: Active; Activity [11]: Active; Activity [12]: Active; inhibition [13]: 18%; Activity [14]: Active; CL [15]: 1.26 µL/min

For `CC(/C=C/C(=O)NO)=C\[C@@H](C)C(=O)c1ccc(N(C)C)cc1`, which inhibition [13] is on record?
Its inhibition is 98%.

With `COc1ccc(CN(CCN(C)C)c2ccc(C(=O)Nc3cc(-c4ccco4)ccc3N)cn2)cc1` as the molecule, how does the inhibition [13] read?
The inhibition was 15%.

For `COc1ccc(CN(CCN(C)C)c2ccc(C(=O)Nc3cc(I)ccc3N)cn2)cc1`, which inhibition [13] is on record?
The inhibition was 16%.

Which inhibition [13] does the source give for `COc1ccc(CN(CCN(C)C)c2ccc(C(=O)Nc3cc(-c4ccccc4)ccc3N)cn2)cc1` here?
The inhibition was 14%.

With `COc1ccc(CN(CCN(C)C)c2ccc(C(=O)Nc3cc(-c4cccs4)ccc3N)cn2)cc1` as the molecule, how does the inhibition [13] read?
Its inhibition is 15%.

Which inhibition [13] does the source give for `COc1ccc(CN(CCN(C)C)c2ccc(C(=O)Nc3cc(Cl)ccc3N)cn2)cc1` here?
Its inhibition is 7%.

Which inhibition [13] does the source give for `COc1ccc(CN(CCN(C)C)c2ccc(C(=O)Nc3cc(Br)ccc3N)cn2)cc1` here?
The inhibition was 21%.
